In brackets after ≈: the same amount, converted by molar mass. Activity calls are given as the source filed them. The calls are words filed in the database; no cut-off is given here.
Columns and labels:
Clostridioides difficile [1] = experiment: Antimicrobial activity against Clostridioides difficile CD10463 incubated for 20 to 24 hrs by broth microdilution method; type: functional
Procedure, shortened: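 Broth microdilution in pre-reduced BHIS using two-fold serial dilutions and ~5 × 10⁵ cfu/mL inoculum. Incubated 20–24 h at 37°C, anaerobic (8% H₂, 8% CO₂, 84% N₂). MIC read by the Lambert-Pearson method; duplicates.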

Clostridioides difficile [2] = experiment: (§1) Suppression of relapse of Clostridioides difficile 630 infection in cefoperazone-treated C57BL/6J mouse model of recurrent Clostridioides difficile 630 infection assessed as reduction in histopathological summary scores at 0.4 mg/ml, po for 5 days from day 4 to 9 after infection with spores measured on day day 14; type: functional, organism-based
Clostridioides difficile [3] = experiment: as §1, with “microbial load (total vegetative cells plus spores)” for “histopathological summary scores”, “spores and” for “spores”, “7” for “day 14”; type: functional, organism-based
Procedure, shortened: (§2)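 Strain 630 spore challenge (10⁵, gavage) of cefoperazone-treated mice; vancomycin 0.4 mg/mL in drinking water on days 4–9. Feces diluted 1:10 in PBS and settled anaerobically 30 min. Ten-fold dilutions plated on TCCFA, incubated anaerobically at 37°C for 24 h. Result is CFU/g feces of total vegetative cells plus spores from unheated samples. Mixed-effect model with Tukey post test.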

Clostridioides difficile [4] = experiment: Suppression of relapse of Clostridioides difficile 630 infection in cefoperazone-treated C57BL/6J mouse model of recurrent Clostridioides difficile 630 infection assessed as reduction in weight loss at 0.4 mg/ml, po for 5 days from day 4 to 9 after infection with spores and measured on day 14; type: functional; set-up: scale not given: the % may be the effect or the level left
Procedure, shortened: (§3)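 Cefoperazone 0.5 mg/ml in drinking water for 5 days, then 2-day washout, in 5-week-old male and female C57BL/6J mice. Oral gavage of 10⁵ C. difficile 630 spores on day 0. Vancomycin 0.4 mg/mL given in drinking water ad libitum on days 4–9. Body weight recorded daily and clinical signs watched for 14 days; n=6 per group.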

Clostridioides difficile [5] = experiment: (§4) Suppression of relapse of Clostridioides difficile 630 infection in cefoperazone-treated C57BL/6J mouse model of recurrent Clostridioides difficile 630 infection assessed as reduction in clinical illness at 0.4 mg/ml, po for 5 days from day 4 to 9 after infection with spores measured on day day 14; type: functional, organism-based; procedure, shortened: as §3
Clostridioides difficile [6] = experiment: as §4, with “group-Proteobacteria level” for “clinical illness”; type: functional, organism-based
Procedure, shortened: (§5)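 Infection model: cefoperazone 0.5 mg/ml in drinking water for 5 days, 2-day washout, then 10⁵ strain 630 spores by gavage. Vancomycin 0.4 mg/mL in drinking water, days 4–9. Cecal tissue snips taken at day 14 necropsy; gut bacterial community profiled by 16S rRNA gene sequencing on Illumina MiSeq. n=6 per group.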

Clostridioides difficile [7] = experiment: as §4, with “group-Bacteroidaceae level” for “clinical illness”; type: functional, organism-based; procedure, shortened: as §5
Clostridioides difficile [8] = experiment: (§6) Suppression of relapse of Clostridioides difficile 630 infection in cefoperazone-treated C57BL/6J mouse model of recurrent Clostridioides difficile 630 infection assessed as reduction in body weight loss at 0.4 mg/ml, po for 5 days from day 4 to 9 after infection with spores and measured on day 3; type: functional, organism-based; procedure, shortened: as §3
Clostridioides difficile [9] = experiment: as §6, with “day 3 after drug cessation” for “day 3”; type: functional, organism-based; procedure, shortened: as §3
Clostridioides difficile [10] = experiment: as §6, with “reduction in microbial load in feces (total vegetative cells plus spores) at 0.4” for “reduction in body weight loss at 0.4”, “day 3 after drug cessation” for “day 3”; type: functional, organism-based; procedure, shortened: as §2

Compound | MIC (Clostridioides difficile [1]) [µM] | further results
N#Cc1cc(NC(=O)c2cc(Cl)cc(Cl)c2O)ccc1Oc1ccc(Cl)cc1 | 0.37 (≈ 0.16 µg/mL) | –
COc1cc(NC(=O)c2cc(Cl)cc(Cl)c2O)ccc1Oc1ccc(Cl)cc1 | 2.6 (≈ 1.14 µg/mL) | –
O=C(Nc1ccc(Oc2ccc(Cl)cc2)cc1Br)c1cc(Cl)cc(Cl)c1O | 0.18 (≈ 0.0878 µg/mL) | –
O=C(Nc1ccc(Oc2ccc(Cl)cc2)c(I)c1)c1cc(Cl)cc(Cl)c1O | 0.6 (≈ 0.321 µg/mL) | –
O=C(Nc1cc([N+](=O)[O-])c(Oc2ccc(Cl)cc2)c([N+](=O)[O-])c1)c1cc(Cl)cc(Cl)c1O | > 2 | –
CN[C@H](CC(C)C)C(=O)N[C@H]1C(=O)N[C@@H](CC(N)=O)C(=O)N[C@H]2C(=O)N[C@H]3C(=O)N[C@H](C(=O)N[C@H](C(=O)O)c4cc(O)cc(O)c4-c4cc3ccc4O)[C@H](O)c3ccc(c(Cl)c3)Oc3cc2cc(c3O[C@@H]2O[C@H](CO)[C@@H](O)[C@H](O)[C@H]2O[C@H]2C[C@](C)(N)[C@H](O)[C@H](C)O2)Oc2ccc(cc2Cl)[C@H]1O [VANCOMYCIN] | 2.1 (≈ 3.04 µg/mL) | Activity (Clostridioides difficile [2]): inactive; Activity (Clostridioides difficile [3]): Active; Activity (Clostridioides difficile [4]): 10 - 26%; Activity (Clostridioides difficile [5]): inactive; Activity (Clostridioides difficile [6]): inactive; Activity (Clostridioides difficile [7]): inactive; Activity (Clostridioides difficile [8]): Active; Activity (Clostridioides difficile [9]): inactive; Activity (Clostridioides difficile [10]): inactive
O=C(Nc1ccc(Oc2ccc(Cl)cc2)cc1)c1cc(Cl)cc(Cl)c1O | 1.4 (≈ 0.572 µg/mL) | –
O=C(Nc1ccc(Oc2ccc(Cl)cc2)c(Br)c1)c1cc(Cl)cc(Cl)c1O | 0.1 (≈ 0.0488 µg/mL) | –
O=C(Nc1ccc(Oc2ccc(Cl)cc2)c(F)c1)c1cc(Cl)cc(Cl)c1O | 0.135 (≈ 0.0576 µg/mL) | –
O=C(Nc1ccc(Oc2ccc(Cl)cc2)cc1I)c1cc(Cl)cc(Cl)c1O | 0.17 (≈ 0.0909 µg/mL) | –
O=C(Nc1cc(I)c(Oc2ccc(Cl)cc2)c(I)c1)c1cc(Cl)cc(Cl)c1O | 0.075 (≈ 0.0495 µg/mL) | –
COc1cc(Oc2ccc(Cl)cc2)ccc1NC(=O)c1cc(Cl)cc(Cl)c1O | 3.6 (≈ 1.58 µg/mL) | –
O=C(Nc1ccc(Oc2ccc(Cl)cc2)c(Cl)c1)c1cc(Cl)cc(Cl)c1O | 0.11 (≈ 0.0487 µg/mL) | –

Reference: ChEMBL document CHEMBL4610116, “Salicylanilide Analog Minimizes Relapse of Clostridioides difficile Infection in Mice” (J Med Chem, 2020)
